Experimental data reported in ChEMBL document CHEMBL1255303, “In vitro and in vivo antifungal activities of T-2307, a novel arylamidine” (2008).
Active and inactive are the calls of the source.

Legend:
[1] = test system: Candida albicans; assay: Antifungal activity against Candida albicans ATCC MYA-573 after 47 hrs by broth microdilution method; type: functional; details: ATCC MYA-573, 47 h
In short: (§1)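 Fluconazole-resistant or susceptible-dose-dependent ATCC C. albicans strains were tested by CLSI M27-A2 broth microdilution in RPMI 1640–0.165 M MOPS, pH 7.0, with a final inoculum of 1.1–1.5 × 10^3 CFU/ml at 35°C for about 47 h. MIC was the lowest concentration with a prominent (~50%) turbidity decrease relative to growth control; amphotericin B was read at complete inhibition.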

[2] = test system: Candida dubliniensis; assay: Antifungal activity against Candida dubliniensis ATCC MYA-577 after 48 hrs by broth microdilution method; type: functional; details: ATCC MYA-577, 48 h
In short: (§2)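 CLSI M27-A2 (yeasts) / M38-A (moulds) broth microdilution in RPMI 1640 buffered to pH 7.0 with 0.165 M MOPS. Malassezia furfur got the same medium supplemented with glucose, bile salts, glycerol, glycerol monostearate and Tween 20. Final inoculum 0.65 × 10^3–2.5 × 10^3 CFU/ml for yeasts and 0.87 × 10^4–3.8 × 10^4 CFU/ml for filamentous fungi. Incubation at 35°C except M. racemosus and F. solani, which were held at 30°C.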

[3] = test system: Aspergillus fumigatus; assay: Antifungal activity against Aspergillus fumigatus IFM 46895 infected ICR mouse assessed as delay in mortality of mouse at 1 mg/kg after 6 days; type: functional, organism-based; parameters: dose 1 mg/kg
In short: (§3)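 Male ICR mice, 4 weeks old and SPF, were made neutropenic with intraperitoneal cyclophosphamide. The schedule was 200 mg/kg on day −3 (day −4 for Cryptococcus) plus 100 mg/kg on day +1. Infection was by tail-vein injection of 0.2 ml suspension: C. albicans 3.0 × 10^4, C. neoformans 9.1 × 10^4, A. fumigatus conidia 8.4 × 10^4 CFU/mouse. Drugs were given subcutaneously once daily for 7 days from 2 h post-infection; controls received saline. Groups had 8–10 mice.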

[4] = test system: Pichia kudriavzevii; assay: Antifungal activity against Candida krusei IFO 0584 after 48 hrs by broth microdilution method; type: functional; details: IFO 0584, 48 h; in short: as §2
[5] = test system: Fusarium solani; assay: Antifungal activity against Fusarium solani IFO 31093 after 48 hrs by broth microdilution method; type: functional; details: IFO 31093, 48 h; in short: as §2
[6] = test system: Aspergillus fumigatus; assay: Antifungal activity against Aspergillus fumigatus clinical isolates after 48 hrs by broth microdilution method; type: functional
In short: (§4)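 Clinical isolates from Japanese hospitals or culture collections were tested by broth microdilution in RPMI 1640-MOPS. Inoculum was 0.57 × 10^3–2.5 × 10^3 CFU/ml for yeasts and 0.4 × 10^4–3.3 × 10^4 CFU/ml for filamentous fungi. Incubation was at 35°C for about 48 h, or 72 h where footnoted. Results were summarised as MIC range, MIC50 and MIC90.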

[7] = test system: Aspergillus flavus; assay: Antifungal activity against Aspergillus flavus NBRC 6343 after 48 hrs by broth microdilution method; type: functional; details: NBRC 6343, 48 h; in short: as §2
[8] = test system: Nakaseomyces glabratus; assay: Antifungal activity against Candida glabrata clinical isolates after 48 hrs by broth microdilution method; type: functional; in short: as §4
[9] = test system: Lichtheimia corymbifera; assay: Antifungal activity against Absidia corymbifera NBRC 4009 after 24 hrs by broth microdilution method; type: functional; details: NBRC 4009, 24 h; in short: as §2
[10] = test system: Candida parapsilosis; assay: Antifungal activity against Candida parapsilosis clinical isolates after 48 hrs by broth microdilution method; type: functional; details: Lodderomyces parapsilosis
In short: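 Japanese hospital Candida isolates were tested by CLSI M27-A2 broth microdilution in RPMI 1640–MOPS, pH 7.0, with inocula of 0.57–2.5 × 10^3 CFU/ml at 35°C for about 48 h. Inocula came from 24-h potato dextrose agar cultures. MIC was the lowest concentration with about 50% turbidity reduction versus growth control (complete inhibition for amphotericin B). Range, MIC50 and MIC90 were reported.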

[11] = test system: Candida tropicalis; assay: Antifungal activity against Candida tropicalis IFO 1400 after 48 hrs by broth microdilution method; type: functional; details: IFO 1400, 48 h; in short: as §2
[12] = test system: Mucor racemosus; assay: Antifungal activity against Mucor racemosus NBRC5403 after 24 hrs by broth microdilution method; type: functional; details: NBRC5403, 24 h
[13] = test system: Candida albicans; assay: Antifungal activity against Candida albicans ATCC MYA-574 after 47 hrs by broth microdilution method; type: functional; details: ATCC MYA-574, 47 h
In short: (§5)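 Fluconazole-resistant or susceptible-dose-dependent C. albicans ATCC strains were tested by broth microdilution in RPMI 1640-MOPS. Inoculum was 1.1 × 10^3–1.5 × 10^3 CFU/ml, with incubation at 35°C for about 47 h. Yeast MIC was read as about 50% turbidity decrease relative to growth control, except amphotericin B, read at complete inhibition.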

[14] = test system: Aspergillus fumigatus; assay: Antifungal activity against Aspergillus fumigatus IFM 46895 infected ICR mouse after 6 days; type: functional; details: IFM 46895, 144 h; in short: as §3
[15] = test system: Scedosporium boydii; assay: Antifungal activity against Pseudallescheria boydii NBRC 32229 after 72 hrs by broth microdilution method; type: functional; details: NBRC 32229, 72 h; in short: as §2
[16] = test system: Aspergillus fumigatus; assay: Antifungal activity against Aspergillus fumigatus IFM 46895 after 48 hrs by broth microdilution method; type: functional; details: IFM 46895, 48 h; in short: as §2
[17] = test system: Candida tropicalis; assay: Antifungal activity against Candida tropicalis clinical isolates after 48 hrs by broth microdilution method; type: functional; in short: as §4
[18] = test system: Cryptococcus neoformans; assay: Antifungal activity against Cryptococcus neoformans ATCC 90113 after 72 hrs by broth microdilution method; type: functional; details: ATCC 90113, 72 h; in short: as §2
[19] = test system: Candida albicans; assay: Antifungal activity against Candida albicans ATCC 90028 after 48 hrs by broth microdilution method; type: functional; details: ATCC 90028, 48 h; in short: as §2
[20] = test system: Candida albicans; assay: Antifungal activity against Candida albicans ATCC 96901 after 47 hrs by broth microdilution method; type: functional; details: ATCC 96901, 47 h; in short: as §1
[21] = test system: Aspergillus niger; assay: Antifungal activity against Aspergillus niger NBRC 33023 after 48 hrs by broth microdilution method; type: functional; details: NBRC 33023, 48 h; in short: as §2
[22] = test system: Candida albicans; assay: Antifungal activity against Candida albicans ATCC MYA-2732 after 47 hrs by broth microdilution method; type: functional; details: ATCC MYA-2732, 47 h; in short: as §5
[23] = test system: Trichophyton rubrum; assay: Antifungal activity against Trichophyton rubrum NBRC 5467 after 72 hrs by broth microdilution method; type: functional; details: NBRC 5467, 72 h; in short: as §2
[24] = test system: Candida albicans; assay: Antifungal activity against Candida albicans ATCC 64550 after 47 hrs by broth microdilution method; type: functional; details: ATCC 64550, 47 h; in short: as §5
[25] = test system: Cryptococcus neoformans; assay: Antifungal activity against Cryptococcus neoformans ATCC 90112 infected ICR mouse after 9 days; type: functional; details: ATCC 90112, 216 h; in short: as §3
[26] = test system: Aspergillus nidulans; assay: Antifungal activity against Aspergillus nidulans NBRC 33017 after 48 hrs by broth microdilution method; type: functional; details: NBRC 33017, 48 h; in short: as §2

N=C(N)c1ccc(OCCCC2CCN(CCCOc3ccc(C(=N)N)cc3)CC2)cc1
0.0039 µg/mL: MIC [8] | MIC50 [8]
active: Activity [3]
0.0625 µg/mL: MIC [16] | MFC [18] | MFC [21] | MIC [21]
0.0078 µg/mL: MIC90 [8] | MIC [18]
0.001 µg/mL: MIC [1] | MIC [2] | MIC [4] | MIC [13] | MIC [19] | MIC [20] | MIC [22]
8 µg/mL: MFC [7]
1 µg/mL: MIC50 [6]
4 µg/mL: MFC [11] | MIC [15]
> 64 µg/mL: MFC [2] | MFC [5] | MFC [9] | MFC [12] | MFC [15] | MFC [16] | MFC [19] | MFC [23]
0.5 µg/mL: MIC [7] | MIC [9]
0.117 mg/kg: ED50 [25]
2 µg/mL: MIC90 [6] | MIC [12] | MIC [23]
0.002 µg/mL: MFC [4]
0.0156 µg/mL: MIC [26]
0.0005 µg/mL: MIC50 [10] | MIC90 [10] | MIC [11] | MIC50 [17] | MIC90 [17] | MIC [24]
0.0313 µg/mL: MFC [26]
0.125 µg/mL: MIC [5]
0.391 mg/kg: ED50 [14]

C[C@@H]1[C@H](O)[C@@H](C)/C=C/C=C/C=C/C=C/C=C/C=C/C=C/[C@H](O[C@@H]2O[C@H](C)[C@@H](O)[C@H](N)[C@@H]2O)C[C@@H]2O[C@](O)(C[C@@H](O)C[C@@H](O)[C@H](O)CC[C@@H](O)C[C@@H](O)CC(=O)O[C@H]1C)C[C@H](O)[C@H]2C(=O)O [AMPHOTERICIN B]
0.289 mg/kg: ED50 [14]
> 64 µg/mL: MFC [9] | MFC [15] | MIC [15]
1 µg/mL: MIC [2] | MIC [8] | MIC50 [8] | MFC [11] | MIC [11] | MIC [12] | MIC [13] | MIC [17] | MIC50 [17] | MFC [19] | MIC [19] | MIC [20] | MFC [23] | MIC [23] | MIC [24]
active: Activity [3]
0.199 mg/kg: ED50 [25]
2 µg/mL: MIC [1] | MFC [2] | MFC [4] | MIC [4] | MFC [5] | MIC [5] | MIC50 [6] | MIC90 [6] | MFC [7] | MIC [7] | MIC90 [8] | MIC [9] | MIC50 [10] | MIC90 [10] | MFC [12] | MFC [16] | MIC [16] | MIC90 [17] | MFC [18] | MIC [18] | MFC [21] | MIC [21] | MIC [22] | MFC [26] | MIC [26]
